rCAG binder – binds r(CAG) RNA repeats. inhibition, % at 3 µM. r(CAG) RNA repeat, TO-PRO-1 dye displacement fluorescence. AID 651821. hit rate 1.3% among 370,000;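 active = inhibition above the plate cutoff, the mean of all test compounds on that plate plus 3 SD, cut at about 35% in these data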;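 note: higher means more dye released from RNA so lower well fluorescence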
V-ATPase pHluor – yeast V-ATPase proton transport regulation by pHLuorin; S. cerevisiae, pHLuorin cytosolic pH fluorescence; hit rate 0.37% among 350,000; AID 504577; response, % at 10 µM; in the data active = response mostly above about 7.3%, no sharp cut-off; inactive = mostly below about 5.4%; note: actives read high
Exocytosis inh – blocks lytic granule exocytosis; TALL-104 LAMP-1 surface exposure, flow cytometry; cells stimulated with thapsigargin and PMA; inhibition, % at 10 µM; hit rate 0.66% among 360,000;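 active = inhibition above about 55%, limit read from the data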
B2AR ag – human beta-2 adrenergic receptor agonism by FAP. P07550. Am2.2-beta2AR cells, FAP receptor internalization, flow cytometry. response, % (test concentration not listed). hit rate 0.43% among 340,000;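 active = response above a set limit, near 3 SD of response in nonfluorescent compounds, cut at about 42% in these data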
Target sequence (P07550 whole entry, looked up): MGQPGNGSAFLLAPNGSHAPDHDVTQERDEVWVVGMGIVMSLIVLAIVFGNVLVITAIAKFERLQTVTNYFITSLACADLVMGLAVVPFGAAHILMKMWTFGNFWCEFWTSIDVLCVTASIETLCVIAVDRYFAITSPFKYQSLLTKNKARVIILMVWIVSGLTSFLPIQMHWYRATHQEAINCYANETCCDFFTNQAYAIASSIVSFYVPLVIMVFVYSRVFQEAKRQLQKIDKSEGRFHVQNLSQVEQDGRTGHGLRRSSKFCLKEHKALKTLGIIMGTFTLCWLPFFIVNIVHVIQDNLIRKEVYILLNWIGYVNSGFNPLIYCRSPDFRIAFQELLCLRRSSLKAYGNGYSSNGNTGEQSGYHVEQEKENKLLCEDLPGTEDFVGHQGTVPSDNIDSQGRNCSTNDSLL
MPTP block – blocks calcium-induced mitochondrial swelling; isolated mouse mitochondria, Ca2+ swelling absorbance, 30 min; inhibition, % at 10 µM; hit rate 1.4% among 360,000;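 active = inhibition of 50% or more, scaled per plate between neutral and stimulator controls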
T cell modulator – modulates CD8 T cell binding to vesicles. 2C CD8+ T cell-vesicle binding, flow cytometry; active compounds read low. response (vesicle binding), % at 7 µM. hit rate 0.068% among 330,000;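 active = response, share of CD8 T cells binding vesicles, and their 90th percentile fluorescence all below set limits, cut at about 80% in these data, passing the limit was not always enough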;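 note: values below 100% mean blocked vesicle binding to the CD8+ T cells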
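Assay system: 2C TCR transgenic mouse naive CD8+ T cells, MACS-purified | Read-out: CD8+ gate FL2 mean fluorescence as % of same-row positive control | Signal: High-throughput flow cytometry with anti-B7-1 and anti-CD8 staining | Timing: Binding step 1.5 h, 37 °C, antibody labelling 20 min, ice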
V-ATPase pH SP – regulators of yeast V-ATPase proton transport; shares compounds with V-ATPase pHluor; S. cerevisiae pHLuorin cytosolic pH; response, % at 10 µM; hit rate 2% among 980; AID 602197; in the data active = response above about 24%
Numbers stand for hits; 0 = inactive; - = no result given. In the library only some 3.8% were active in any assay of this set; here they are far more common.

SMILES	rCAG binder	V-ATPase pHluor	Exocytosis inh	B2AR ag	MPTP block	T cell modulator	V-ATPase pH SP
O=C(OCCN1CCN(C2CN(Cc3cn(Cc4ccccc4C(F)(F)F)nn3)S(=O)(=O)C2)CC1)c1cc2ccccc2o1 (stereo not drawn)	0	-	-	-	-	-	-
O=C(NN=Cc1ccc(O)cc1)c1cc(-c2ccc(Cl)cc2)n[nH]1	0	-	-	-	-	-	-
COc1ccc(Cc2n[nH]c(=O)c3ccccc23)cc1OC	0	21.6	0	0	0	0	0
C[C@@H](/C=C/C(=O)OC(C)(C)C)Sc1ccc(C(C)(C)C)cc1	0	-	-	-	-	-	-
COC(=O)[C@H]1C[C@@]2(C#N)c3ccccc3N(C(=O)OC(C)(C)C)[C@H]2N1C(=O)OC(C)(C)C	0	-	-	-	-	-	-
Cc1ccccc1CN1CCCCC(NC(=O)c2ccc(-c3ccccc3)cc2)C1=O (stereo not drawn)	0	-	-	-	-	-	-
COc1cc(/C=N/NC(=O)CN2CCCCC2)ccc1OCc1ccccc1	0	9.6	0	0	0	0	0
O=C([C@@H]1C[C@H]1c1ccccc1)N1CCC(Oc2cccnc2)CC1	0	-	-	-	-	-	-
CC(=O)c1sc(=S)n(-c2ccc(Cl)cc2)c1C	0	0	0	0	0	0	0
CC(C)(C)n1cnc(C(N)=O)c1N	0	9.5	0	0	0	0	0
CCOC(=O)c1ccc(NC(=S)NC(=O)COc2ccccc2)cc1	0	65	0	0	0	0	0
COc1cc2c(c(OC)c1)C(=O)O[C@H](C)C[C@@H]1O[C@H]1CCCCC(=O)C2	0	-	-	-	-	-	-
CC(=O)Nc1nc(N2C(=O)c3ccccc3C2=O)n(-c2ccccc2)n1	0	7.0	0	0	0	0	0
N#CCC[C@@H]1CC[C@]2(CCCN(C(=O)c3ccco3)C2)O1	0	-	-	-	-	-	-
C[C@@H]1CNCCN1c1ccc(N2CCS(=O)(=O)CC2)c(C#N)c1	0	-	-	-	-	-	-
CC(=O)Nc1ccc(S(=O)(=O)NNC(=O)COc2ccc(Cl)cc2Cl)cc1	0	13.4	0	0	0	0	0
COc1ccc(NC(=O)NNC(=O)c2cc3ccccc3cc2O)cc1	0	0	0	0	0	0	-
CC1=C(C#N)CCC(=O)N1Cc1c(F)cccc1Cl	0	0	0	0	0	0	0
COc1ccc(CCC[C@H](CCC(=O)N(c2ccccc2)c2ccccc2)CCc2ccccc2)cc1	0	-	-	-	-	-	-
C=CCn1c(SCC(=O)O)nnc1-c1ccco1	0	-	-	-	-	-	-
CCNC(=O)COC(=O)CCC(=O)c1ccc(F)cc1	0	0	0	0	0	0	0
CN1CCCCC(NC(=O)c2c(F)cccc2F)C1=O (stereo not drawn)	0	-	-	-	-	-	-
O=C(CCCSc1nnc(SCCCC(=O)c2ccc(F)cc2)s1)c1ccc(F)cc1	0	0	0	0	0	0	0
COC(=O)[C@H]1C[C@@]2(N3CCCCC3)c3ccccc3N(S(=O)(=O)c3ccccc3)[C@H]2N1	0	-	-	-	-	-	-
O=[N+]([O-])c1cc2ccccc2c(O)c1O	0	0	0	-	0	-	-
SMILES	rCAG binder	V-ATPase pHluor	Exocytosis inh	B2AR ag	MPTP block	T cell modulator	V-ATPase pH SP
CCCCCCOC(=O)C[N+](C)(C)CCOC1CC2CCC1(C)C2(C)C (stereo not drawn)	0	12	0	0	0	0	0
CC(=O)c1cnn(-c2ccc(Cl)cc2)c1C	0	0	0	0	0	0	0
COC(=O)C1=C(C)N(C)C(=NCC2CC2)NC1c1ccccc1 (stereo not drawn)	0	-	-	-	-	-	-
CC1(C(=O)NS(=O)(=O)c2cccs2)CCN1C(=O)Cc1ccccc1 (stereo not drawn)	0	-	0	-	0	-	-
CC1=C(C(=O)Nc2ccccc2)C(c2cccc([N+](=O)[O-])c2)Nc2nc3ccccc3n21 (stereo not drawn)	0	17.4	0	0	0	0	0
Cc1ccccc1-c1ccccc1CN1[C@@H](C(C)C)COCCS1(=O)=O	0	8.8	0	0	0	-	0
Cc1ccccc1S(=O)(=O)Cc1ccc(C(=O)NCCCN2CCN(C)CC2)o1	0	7.6	0	0	0	0	0
COCCNC(=S)N(CCc1c(C)[nH]c2ccccc12)Cc1ccco1	0	10.7	0	0	0	0	0
CN(C)S(=O)(=O)c1cccc(NC(=S)NC(=O)c2ccco2)c1	0	0	0	0	0	-	-
Cc1nc2ccsc2c(=O)n1-c1ccc(Cl)cc1	0	0	0	0	0	0	0
COC(=O)c1cn(NC(=O)Cc2ccccc2Br)c(=O)c2ccccc12	0	9.1	0	0	0	0	0
Cc1ccc(-c2nnc(-n3ncc(C#N)c3N)c3ccccc23)cc1C	0	9.9	0	0	0	0	0
CCCCCOc1ccc2oc(=O)c3c(c2c1)CCCN3C(=O)CN1CCCC(C(=O)OCC)C1 (stereo not drawn)	0	12.9	0	0	0	0	0
O=C(CN1C(=O)NC2(CCCC2)C1=O)NCCc1ccc(F)cc1	0	11.0	0	0	0	0	0
Cc1cc(C(=O)O)c2ccccc2n1	0	16	0	0	0	0	0
Cc1c(-n2c(SCC(=O)O)nnc2-c2ccccc2Br)c(=O)n(-c2ccccc2)n1C	0	7.1	0	0	0	0	0
C=CCN(C)CC#Cc1ccc(OC)cc1	0	-	-	-	-	-	-
Cc1cc(=O)oc2cc(OCC(=O)NC3CC(C)(C)NC(C)(C)C3)ccc12	0	11	0	0	0	0	0
Cc1ccc(NC(=O)c2cc(C)on2)cc1	0	6.9	0	0	0	0	0
